How the values were obtained:
[1] = Antiproliferative activity against human C4-2B cells assessed as inhibition of cell viability after 48 hrs by MTT reduction assay; assay type: functional, cell-based; details: LNCaP C4-2B
Method in brief: (§1)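 Cells grown in RPMI-1640 or EMEM with 10% FBS at 37 °C under 5% CO2. Seeded at 1 × 10^4 cells/well for 12 h, then exposed to a range of compound concentrations for 48 h. Viability read by MTT reduction. 5-Fluorouracil was the positive control. Each assay was repeated three times, and IC50 reported as mean ± SD.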

[2] = Antiproliferative activity against human ACHN cells assessed as inhibition of cell viability after 48 hrs by MTT reduction assay; assay type: functional, cell-based; method in brief: as §1
[3] = Antiproliferative activity against human A498 cells assessed as inhibition of cell viability after 48 hrs by MTT reduction assay; assay type: functional, cell-based; details: A498, 48 h; method in brief: as §1
[4] = Antiproliferative activity against human 786-0 cells assessed as inhibition of cell viability after 48 hrs by MTT reduction assay; assay type: functional, cell-based; details: 786-0, 48 h; method in brief: as §1
[5] = Antiinflammatory activity in mouse RAW264.7 cells assessed as inhibition of LPS-induced nitric oxide production after 24 hrs by Griess assay; assay type: functional, cell-based; details: RAW264.7, 24 h
Method in brief: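 RAW 264.7 macrophages seeded at 1 × 10^6 cells/well, then incubated 24 h at 37 °C with LPS (1 μg/mL), with or without test compounds. NO measured by Griess reagent (0.1% N-(1-naphthyl)ethylenediamine plus 1% sulfanilamide in 5% H3PO4), absorbance at 540 nm. NO concentration and inhibition rate calculated from a standard curve. Hydrocortisone served as positive control.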

[6] = Antiproliferative activity against human 22Rv1 cells assessed as inhibition of cell viability after 48 hrs by MTT reduction assay; assay type: functional, cell-based, CWR22R; details: 22Rv1, 48 h; method in brief: as §1
[7] = Antiproliferative activity against human A375-S2 cells assessed as inhibition of cell viability after 48 hrs by MTT reduction assay; assay type: functional, cell-based; details: A375-S2, 48 h; method in brief: as §1

CC(=O)O[C@H]1C[C@@](O)([C@H](C)[C@H]2CC(C)=C(C)C(=O)O2)[C@@]2(C)CC[C@H]3[C@@H](C[C@H]4O[C@]45CC=CC(=O)[C@]35C)[C@@]12O
IC50 [1]: 270 nM
IC50 [2]: 400 nM
IC50 [3]: 530 nM
IC50 [4]: 520 nM
IC50 [5]: 3420 nM
IC50 [6]: 2380 nM
IC50 [7]: 3850 nM

CC(=O)O[C@H]1[C@@H]2O[C@]2([C@H](C)[C@H]2CC(C)=C(C)C(=O)O2)[C@@]2(C)CC[C@H]3[C@@H](C[C@@H](O)[C@@]4(Cl)CC=CC(=O)[C@]34C)[C@@]12O
IC50 [1]: 1070 nM
IC50 [2]: 780 nM
IC50 [3]: 520 nM
IC50 [4]: 690 nM
IC50 [5]: 1420 nM
IC50 [6]: 2280 nM
IC50 [7]: 5000 nM

CC(=O)O[C@H]1C[C@@](O)([C@H](C)[C@H]2CC(C)=C(C)C(=O)O2)[C@@]2(C)CC[C@H]3[C@@H](C[C@@H](O)[C@@]4(O)CC=CC(=O)[C@]34C)[C@@]12O
IC50 [1]: > 10000 nM
IC50 [2]: > 10000 nM
IC50 [3]: > 10000 nM
IC50 [4]: > 10000 nM
IC50 [5]: > 100000 nM
IC50 [6]: > 10000 nM
IC50 [7]: > 10000 nM

CC(=O)O[C@H]1[C@@H]2O[C@]2([C@H](C)[C@H]2CC(C)=C(C)C(=O)O2)[C@@]2(C)CC[C@H]3[C@@H](C[C@@H](O)[C@@]4(O)CC=CC(=O)[C@]34C)[C@@]12O
IC50 [1]: > 10000 nM
IC50 [2]: > 10000 nM
IC50 [3]: > 10000 nM
IC50 [4]: > 10000 nM
IC50 [5]: 59500 nM
IC50 [6]: > 10000 nM
IC50 [7]: > 10000 nM

Reference: ChEMBL document CHEMBL3860025, “Antiproliferative and Anti-inflammatory Withanolides from Physalis angulata” (J Nat Prod, 2016)
